From article PMC5615838 (Toxicology Reports, 2016)

Legend:
[1] = dose range-finding developmental toxicity study; assay type: in vivo, rat; conditions: 125, 250, 500, 1000 mg/kg bw/day oral gavage, gestation days 6-20
[2] = JECFA SPET dietary exposure estimate; set-up: species or system human; conditions: 28- and 90-day toxicology studies
CYP2D6 = CYP2D6 (Homo sapiens, UniProt P10635); assay: CYP inhibition, LC–MS/MS assay in human liver microsomes; assay type: in vitro ADME; conditions: pooled human liver microsomes, probe bufuralol
Procedure, shortened: (§1)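 Follow-up CYP panel in pooled human liver microsomes with CYP-specific probe substrates; CYP-specific metabolites quantified by LC-MS/MS. Test compound at 10 μM. Percent inhibition reported.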

CYP3A4 = CYP3A4 (Homo sapiens, UniProt P08684); assay: as above; assay type: in vitro ADME; conditions: pooled human liver microsomes, probe midazolam
Procedure, shortened: as §1

Chain of CYP3A4 (P08684 whole entry): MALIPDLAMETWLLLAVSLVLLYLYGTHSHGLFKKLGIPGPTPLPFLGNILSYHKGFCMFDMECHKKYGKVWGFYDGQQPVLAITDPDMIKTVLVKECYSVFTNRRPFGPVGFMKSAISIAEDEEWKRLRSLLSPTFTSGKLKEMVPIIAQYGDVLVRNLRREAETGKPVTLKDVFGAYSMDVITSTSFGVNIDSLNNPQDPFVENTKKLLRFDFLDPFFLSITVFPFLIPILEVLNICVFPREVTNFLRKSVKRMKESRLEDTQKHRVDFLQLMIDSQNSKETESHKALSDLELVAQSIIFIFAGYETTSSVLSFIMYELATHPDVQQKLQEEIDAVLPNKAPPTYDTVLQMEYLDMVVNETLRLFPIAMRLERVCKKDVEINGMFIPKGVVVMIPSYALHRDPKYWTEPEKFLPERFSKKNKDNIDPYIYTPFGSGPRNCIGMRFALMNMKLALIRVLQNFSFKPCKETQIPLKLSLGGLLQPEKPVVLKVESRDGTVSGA
Chain of CYP2D6 (P10635 whole entry): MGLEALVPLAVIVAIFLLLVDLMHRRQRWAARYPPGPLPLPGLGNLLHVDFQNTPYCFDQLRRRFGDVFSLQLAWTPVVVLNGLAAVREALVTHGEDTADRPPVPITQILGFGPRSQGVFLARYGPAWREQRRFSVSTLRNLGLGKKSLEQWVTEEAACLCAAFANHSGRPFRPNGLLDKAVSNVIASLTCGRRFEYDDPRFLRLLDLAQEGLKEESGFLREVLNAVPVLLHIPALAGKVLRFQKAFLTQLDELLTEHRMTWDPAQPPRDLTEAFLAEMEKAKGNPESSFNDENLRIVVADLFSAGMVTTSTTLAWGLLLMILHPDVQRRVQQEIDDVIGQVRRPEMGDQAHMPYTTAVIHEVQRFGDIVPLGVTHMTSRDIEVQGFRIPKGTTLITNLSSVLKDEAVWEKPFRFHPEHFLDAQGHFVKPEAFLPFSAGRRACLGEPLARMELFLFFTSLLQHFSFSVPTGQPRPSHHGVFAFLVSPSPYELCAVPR

In the case of `Cc1noc(C)c1Cn1cc(N2C(=O)CN(Cc3cccc(O)c3)C2=O)cn1` [S6821, 3-(1-((3,5-dimethylisoxazol-4-yl)methyl)-1H-pyrazol-4-yl)-1-(3-hydroxybenzyl)imidazolidine-2,4-dione], the Findings [1] is reported as “No maternal toxicity or effect on intrauterine growth up to 1000 mg/kg bw/day”, the “NOAEL of 100 mg/kg bw/day as multiple of estimated dietary exposure” value [2] is reported as 1500 times and the inhibition at 10 µM (CYP2D6) is reported as -2%. The inhibition at 10 µM (CYP3A4) was 4%.
